Experimental data collected from several papers.
Each line is one published result; the experiments were not run side by side.
Target: Serine/threonine-protein kinase PAK 2 (PAK2, Homo sapiens, UniProt Q13177)

C[C@H]1CC[C@H](n2c3cnccc3c3cnc(Nc4ccc5c(n4)CCN(C(=O)CO)C5)nc32)CC1  remaining signal (cell-free assay; 1 µM): 76%
C1=C/COCc2cc(ccc2OCCN2CCCC2)Nc2nccc(n2)-c2cccc(c2)COC/1  remaining binding (binding; 0.1 µM): 94%
COc1ccc2oc(-c3ccc4nc(N)oc4c3)c/c(=N\c3ccccc3NC(=O)CCN)c2c1  remaining binding (binding; 1 µM): 98%
CCCCC(=O)Nc1ccc(-c2ccc3ncn(CCC)c(=O)c3c2)cn1  remaining binding (binding, competition with immobilised ligand; 0.5 µM): 91%
C=CC(=O)N1CCC([C@@H]2CCNc3c(C(N)=O)c(-c4ccc(Oc5ccccc5)cc4)nn32)CC1  inhibition (enzyme activity, inhibitor; 1 µM): 23%
N#Cc1ccc(NC(=O)Nc2ccccc2)cc1  remaining binding (cell-free assay, competition with immobilised ligand; 25 µM): 82%
CO[C@@H]1[C@H](N(C)C(=O)c2ccccc2)C[C@H]2O[C@]1(C)n1c3ccccc3c3c4c(c5c6ccccc6n2c5c31)C(=O)NC4  inhibition (enzyme activity, inhibitor; 1 µM): 28%
Cc1cc(O)c(-c2ccc([C@@H](C)CN(C)C)cc2)c2c1[nH]c(=O)c1sccc12  inhibition (cell-free assay, inhibitor; 0.1 µM, lysate): -5.59%
CN1CCN(C(=O)c2ccc(NC(=O)Nc3ccc(N(C)c4ccnc(Nc5ccc(CS(C)(=O)=O)cc5)n4)cc3)cc2)CC1  remaining binding (binding; 1 µM): 50%
C#Cc1cnc(Nc2ccnc(CO)c2)nc1Nc1ccccc1S(C)(=O)=NC#N (stereo not shown)  remaining signal (cell-free assay; 1 µM): 48%
